Hits are enriched below; roughly 1.6% of the tested compounds scored in any of these assays.
Dynein transport – dynein cargo transport inhibition; 220,000 tested, 0.47% active; z-score, hits read low; 3617.4 mouse cells, GR-EGFP nuclear translocation imaging; test concentration mostly 20 µM; stimulated with dexamethasone, 1 µM; active compounds read low;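 active means plate z-score of nuclear minus cytoplasmic receptor signal below a set negative limit, without overly bright fluorescence or cell loss, cut at about -3.5 in these data, passing the limit was not always enough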;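 further: z-score of nuclear minus cytoplasmic ring GR-EGFP intensity difference per well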
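Schedule: 48 h induction, then 1 h compound, then 30 min agonist, 37 °C. Buffer or medium: tetracycline-free induction medium containing charcoal-stripped FBS. Reagent: 1.0 µM final dexamethasone stimulus. Evaluation: nuclear versus cytoplasmic GR-EGFP signal, averaged per well. Signal: high-content fluorescence imaging after fixation.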
TLR9-MyD88 block – TLR9-MyD88 interaction inhibition; Q9NR96+Q99836; CHO BLA complementation TLR9-MyD88, CCF4 FRET ratio; inhibition, % at 4.98 µM; 340,000 tested, 0.21% active;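 active means inhibition above the mean over all tested compounds plus 3 SD, cut at about 21% in these data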;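 further: 0% = DMSO only wells and 100% = clavulanate BLA inhibitor control wells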
TLR4 MyD88 comp – blocks binding of human TLR4 to MyD88; O00206+Q99836; HeLa CL3-4 TLR4/MyD88 BLA complementation, FRET ratio; inhibition, % at 8.4 µM; 200,000 tested, 0.18% active; AID 861; in the data active means inhibition above about 25%;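 further: 0% = vehicle and 100% = reference inhibitor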
ABHD5 PLIN5 PPI – ABHD5-PLIN5 protein interaction inhibition; inhibition, % at 4 µM; 360,000 tested, 0.78% active; Q00G26+Q8WTS1; Split G. princeps luciferase complementation, luminescence, 4 h;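 active means inhibition above the mean inhibition across every tested compound plus 3 SD, cut at about 22% in these data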;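 further: 0% = DMSO only wells and the 100% control is not disclosed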
B2AR ag – agonists of human beta-2 adrenergic receptor inducing internalization; Am2.2-beta2AR cells, FAP receptor internalization, flow cytometry; 340,000 tested, 0.43% active; AID 504454; P07550; response, % (test concentration not listed);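 active means response above a set limit, near 3 SD of response in nonfluorescent compounds, cut at about 42% in these data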
Target sequence (P07550 whole entry, looked up): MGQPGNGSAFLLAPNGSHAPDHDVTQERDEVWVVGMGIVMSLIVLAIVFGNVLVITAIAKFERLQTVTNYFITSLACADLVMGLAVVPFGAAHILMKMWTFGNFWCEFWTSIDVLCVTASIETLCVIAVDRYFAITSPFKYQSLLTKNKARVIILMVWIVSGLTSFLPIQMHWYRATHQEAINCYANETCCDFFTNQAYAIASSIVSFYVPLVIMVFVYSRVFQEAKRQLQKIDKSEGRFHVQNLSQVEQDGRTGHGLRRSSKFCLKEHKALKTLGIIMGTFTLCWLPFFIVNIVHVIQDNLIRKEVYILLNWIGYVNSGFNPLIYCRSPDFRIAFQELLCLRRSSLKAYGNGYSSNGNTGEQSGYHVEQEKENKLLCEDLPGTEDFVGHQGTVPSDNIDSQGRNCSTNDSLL
NOD2-RIPK2 inh – blocks binding of human NOD2 to RIPK2 | O43353 | 360,000 tested, 0.38% active | inhibition, % at 4.98 µM | CHO BLA complementation NOD2-RIPK2, CCF4 ratio; in the data active means inhibition above about 21%;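 further: 0% = vehicle only and 100% = reference blocker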
ABHD5 PLIN5 conf – confirmation of human ABHD5-PLIN5 interaction inhibitors; shares compounds with ABHD5 PLIN5 PPI; biochemical ABHD5-PLIN5 interaction, luminescence; inhibition, % at 4 µM; 2,200 tested, 67% active; AID 651612; in the data active means inhibition above about 23%;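 further: 0% = DMSO vehicle wells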
HNF4 split-luc – active in HNF4 split-luciferase counter-screen for ABHD5-PLIN5 inhibitors; 2,200 tested, 77% active; inhibition, % at 4 µM; shares compounds with ABHD5 PLIN5 PPI; AID 651674; HNF4 dimerization, luminescence, biochemical;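 active means mean inhibition across replicate wells exceeding the computed hit threshold, cut at about 13% in these data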;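 further: light from luciferase halves that rejoin when HNF4 fusion proteins dimerize; 0% = DMSO only wells and the 100% control is not given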
* marks the source's active call; other numbers are inactive results; x = no result given.

SMILES	Dynein transport	TLR9-MyD88 block	TLR4 MyD88 comp	ABHD5 PLIN5 PPI	B2AR ag	NOD2-RIPK2 inh	ABHD5 PLIN5 conf	HNF4 split-luc
O=C(C=Cc1ccccc1O)c1ccccc1O	x	-7	x	73*	28	5	98*	90*
COc1ccc(NC(=S)N2CCN(Cc3ccco3)CC2)c(OC)c1	1.1	-3	-6	23*	3	6	3	14*
CN(C)c1ccc(C(=O)/C=C/c2ccc(Br)cc2)cc1	2.1	-6	4	5	-1	-11	x	x
Cc1ccc(-c2cc(C(=O)N/N=C/C(Br)=C/c3ccccc3)n[nH]2)o1	-1	0	-17	27*	-6	-8	14	39*
COCOc1ccc(-c2ncc(OC)nc2NC(=O)c2ccsc2)cc1	x	x	x	0	x	-17	x	x
Clc1ccccc1CSc1nnc(-c2cccnc2)n1Cc1ccco1	-1.4	7	-8	31*	-5	0	9	12*
COC(=O)C1CCN(S(=O)(=O)c2cc3c4c(c2)CCN4C(=O)CC3)CC1	x	-8	x	2	9	-8	x	x
CN(C)CCN(C(=O)c1ccc2c(c1)OCCO2)c1nc2c(Cl)cccc2s1	x	3	x	1	2	-17	x	x
CC1(N=Cc2cc(Cl)ccc2O)COP(=O)(Nc2ccccc2)OC1 (configuration not stated)	x	5	x	-3	-1	-12	x	x
Cc1cccc(NC(=O)CSc2nnc(-c3ccco3)c(-c3ccco3)n2)c1	-1.5	9	-1	26*	-11	-2	90*	67*
CN(C)c1ccc(/C=C2\SC(=S)N(Nc3ncc(C(F)(F)F)cc3Cl)C2=O)cc1	-5	0	17	-5	-6	1	x	x
CCOC(=O)c1c(C)n(C)c2ccc(OCC(O)CN3CCN(C)CC3)cc12 (configuration not stated)	1.7	5	-13	4	-9	3	x	x
O=C(CC1CCCC1)N1CCN(S(=O)(=O)c2cccc(Br)c2)CC1	x	3	x	-9	x	-11	x	x
CCOC(=O)C1=C(C)N(c2ccc(C)cc2)C(=O)/C1=C\c1ccc(O)c(OC)c1	-2.6	0	x	18	10	-5	x	x
COc1cccc(C=C(C(C)=O)C(=O)c2ccccc2)c1	x	x	x	77*	x	3	87*	80*
O=C1COc2ccc(C(=O)/C=C/c3ccccc3)cc2N1	-1	3	10	47*	3	11	77*	62*
CC(C)(C)c1ccc(Cn2nnc3c(=O)[nH]c(C4CCN(C(=O)c5ccco5)CC4)nc32)cc1	x	1	x	7	4	-3	x	x
CN(C)CCOC1(Cc2ccc(F)cc2)CCC(C(C)(C)C)CC1 (configuration not stated)	x	2	x	25*	2	11	33*	5
C(=C\c1ccccc1)/CSc1nnc(-c2cnccn2)n1Cc1ccco1	-0.067	-4	10	37*	-5	-4	19	29*
COc1cc(NC(=O)C2(C)CCCN2C(=O)C(C)C)cc(OC)c1OC (configuration not stated)	x	x	x	1	x	-9	x	x
COC(=O)C1=C(C)N(Cc2ccccc2)C(=NCC(C)C)N[C@H]1c1cccc(C(F)(F)F)c1	x	-1	x	24*	34	7	14	2
COc1ccc(C2=C(C)C(N3CCN(C(=O)c4ccco4)CC3)=NS2(=O)=O)cc1	x	-8	x	-6	-6	-5	x	x
NS(=O)(=O)c1ccc(N=Nc2ccc(O)c3ncccc23)cc1	x	2	x	24*	15	-4	29*	20*
CC(=O)Cc1cc(O)c2ccccc2c1OC(=O)c1ccccc1	2.3	0	12	67*	11	-1	84*	54*
NC(=O)c1ccccc1NC(=O)COc1ccc(Cl)cc1	-0.56	3	x	46*	-2	2	5	-2
SMILES	Dynein transport	TLR9-MyD88 block	TLR4 MyD88 comp	ABHD5 PLIN5 PPI	B2AR ag	NOD2-RIPK2 inh	ABHD5 PLIN5 conf	HNF4 split-luc
C#CCN(C[C@@H]1[C@@H](OC(=O)NCc2ccc(OC)c(OC)c2)[C@@H](OC(=O)NCc2ccc(OC)c(OC)c2)Cn2c(=O)ccc(=O)n21)S(=O)(=O)c1ccc(C)cc1	x	-1	x	46*	x	-8	62*	21*
N#C/C(=C\c1ccc(N2CCOCC2)o1)C(=O)NC1CCCCC1	0.14	-4	x	11	3	7	x	x
CC(C)C[C@@H]1Cc2[nH][nH]c(=O)c2[C@H](C(C)C)O1	x	x	x	0	x	0	x	x
C=CCOC(=O)C(=O)/C=C/c1ccc2c(c1)Cc1ccccc1-2	-0.68	11	-7	35*	6	6	77*	71*
CCOC(=O)c1c(NC(=O)/C=C/C(=O)O)sc(C)c1-c1ccc(C)c(C)c1	-0.62	-7	-1	25*	25	-2	20	3
CC1(C)CC(=O)C=C(NC2=CC3OC(c4ccccc4)OCC3OC2=O)C1 (configuration not stated)	-3.4	2	4	63*	11	20	85*	94*
CCOc1cc(C=NN=C2c3ccccc3-c3ccccc32)ccc1O	x	4	x	-7	-1	0	x	x
COc1cc(CNC(=O)c2cc(-c3ccc(F)cc3C)n[nH]2)cc(OC)c1	x	x	x	4	x	-1	x	x
CCOc1cccc2cc(-c3nnc(NCc4ccco4)s3)c(=O)oc12	0.17	15	21	48*	22	2	29*	35*
Cc1ccc(OCCNc2cc(N3CCN(CCO)CC3)ccc2[N+](=O)[O-])cc1C	-0.13	-8	3	31*	5	2	5	14*
CN(C)C(=O)NC1c2ccccc2-c2ccccc21	x	-4	x	-4	3	1	x	x
N#CCOc1nc(N2CCCCC2)nc(N2CCCCC2)n1	0.22	-3	-4	-2	-1	-6	x	x
COc1ccc(CCNC(=O)C2CCN(c3nccc(C)n3)CC2)cc1	-0.65	3	2	-6	-3	-9	x	x
O=C(Nc1ccc2nc([C@H]3C[C@H](O)[C@@H](CO)O3)[nH]c2c1)NC(c1ccccc1)c1ccccc1	x	x	x	-6	x	3	x	x
CC1(C)c2ccccc2N2CC(=O)NC21/C=C/c1ccco1 (configuration not stated)	-0.023	-1	-3	27*	11	-5	19	21*
CC(C)(C)c1ccc(/C=C/C(=O)c2ccc(NC3=NCCCS3)cc2)cc1	-0.85	4	5	50*	8	-4	57*	38*
Cc1ccc(NC(=O)c2cc3ccccc3oc2=N)cc1	x	4	x	1	4	-7	x	x

Assay outcomes (PubChem BioAssay)
